Experimental data: ChEMBL document CHEMBL4145587, “Peniisocoumarins A-J: Isocoumarins from Penicillium commune QQF-3, an Endophytic Fungus of the Mangrove Plant Kandelia candel” (J Nat Prod, 2018)
pIC50: −log10 of the molar value. Activity calls are given as the source filed them. The rule behind the calls is not given here.

Columns and labels:
HEK-293T = assay: Cytotoxicity against human HEK293T cells by MTT assay; assay type: functional, cell-based
Method in brief: (§1)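 MTT read-out in human cell lines A549, HepG2, HeLa, MCF-7 and HEK293T. Compounds were tested at 100 μM. Other details follow a prior report.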

MCF7 = assay: Cytotoxicity against human MCF7 cells by MTT assay; assay type: functional, cell-based; method in brief: as §1
Saccharomyces cerevisiae = assay: Inhibition of Saccharomyces cerevisiae alpha-glucosidase at 200 uM using p-nitrophenyl-glycoside as substrate incubated for 20 mins followed by substrate addition measured immediately relative to control
Method in brief: (§2)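 Yeast α-glucosidase from S. cerevisiae, from an enzyme stock of 2.0 units/mL, in 0.01 M potassium phosphate buffer at pH 7.0. Sample in DMSO was preincubated with enzyme for 20 min at 37 °C. p-Nitrophenyl glycoside (3 mg/mL stock) was then added and A410 read immediately at 37 °C. Inhibition % = (B−S)/B×100, with B as the DMSO blank. Screened at 200 μM; compounds above 45% inhibition went on to IC50. Triplicates.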

A549 = assay: Cytotoxicity against human A549 cells by MTT assay; assay type: functional, cell-based; method in brief: as §1
HeLa = assay: Cytotoxicity against human HeLa cells by MTT assay; assay type: functional, cell-based; method in brief: as §1
[1] = molecular target: T1, Phosphotyrosine protein phosphatase (Mycobacterium tuberculosis) (UniProt A0A045ISB3); assay: Inhibition of Mycobacterium tuberculosis H37Ra PTPB expressed in Escherichia coli BL21 (DE3) at 50 uM using p-nitrophenyl phosphate as substrate preincubated for 10 mins followed by substrate addition measured for 5 mins by spectrophotometric analysis
T1 sequence (whole entry): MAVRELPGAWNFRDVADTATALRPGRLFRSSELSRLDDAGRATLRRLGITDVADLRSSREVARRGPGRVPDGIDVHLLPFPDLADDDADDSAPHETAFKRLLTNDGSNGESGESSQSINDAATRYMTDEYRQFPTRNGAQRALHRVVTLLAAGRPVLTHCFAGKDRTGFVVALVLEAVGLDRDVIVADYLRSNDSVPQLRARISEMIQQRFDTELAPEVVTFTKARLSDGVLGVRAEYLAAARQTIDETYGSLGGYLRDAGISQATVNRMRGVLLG
Method in brief: (§3)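 Triplicate wells; reaction buffer 50 mM Tris/100 mM NaCl, pH 7.0; p-nitrophenyl phosphate as substrate; oleanolic acid as positive control. Full details on enzyme overexpression, purification and assay are given in an earlier report.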

HepG2 = assay: Cytotoxicity against human HepG2 cells by MTT assay; assay type: functional, cell-based; method in brief: as §1
[2] = Inhibition of Saccharomyces cerevisiae alpha-glucosidase using p-nitrophenyl-glycoside as substrate incubated for 20 mins followed by substrate addition measured immediately; method in brief: as §2
[3] = molecular target: T2, Phosphotyrosine protein phosphatase (Mycobacterium tuberculosis, UniProt A0A045ISB3); assay: Inhibition of Mycobacterium tuberculosis H37Ra PTPB expressed in Escherichia coli BL21 (DE3) using p-nitrophenyl phosphate as substrate preincubated for 10 mins followed by substrate addition measured for 5 mins by spectrophotometric analysis; method in brief: as §3
T2 sequence (A0A045ISB3 whole entry): T1 sequence (whole entry)

Question: For `COc1cc(O)c2c(=O)oc(C[C@@H](O)CO)cc2c1`, which Activity (HEK-293T) is on record?
Answer: Its Activity is “inactive”.

Question: And the Activity (MCF7)?
Answer: The Activity was “inactive”.

Question: And the inhibition (Saccharomyces cerevisiae)?
Answer: Its inhibition is 43%.

Question: And the Activity (A549)?
Answer: Its Activity is “inactive”.

Question: And the Activity (HeLa)?
Answer: Its Activity is “inactive”.

Question: And the inhibition [1]?
Answer: The inhibition was “inactive”.

Question: And the Activity (HepG2)?
Answer: Its Activity is “inactive”.

Question: Which results are given for `COc1cc(O)c2c(=O)oc(C[C@@H]3O[C@@H]3C(C)=O)cc2c1`?
Answer: Activity (HEK-293T): inactive; Activity (MCF7): inactive; inhibition (Saccharomyces cerevisiae): 95%; Activity (A549): inactive; pIC50 [2]: 4.42; Activity (HeLa): inactive; inhibition [1]: inactive; Activity (HepG2): inactive

Question: What does the source list for `COc1cc(O)c2c(=O)oc(C[C@@H](O)C(Cl)Cl)cc2c1O`?
Answer: Activity (HEK-293T): inactive; Activity (MCF7): inactive; inhibition (Saccharomyces cerevisiae): 91%; Activity (A549): inactive; pIC50 [2]: 4.35; Activity (HeLa): inactive; inhibition [1]: inactive; Activity (HepG2): inactive

Question: With `C[C@H](O)Cc1cc2c(O)c(O)cc(O)c2c(=O)o1` as the molecule, how does the pIC50 [3] read?
Answer: The pIC50 was 4.68.

Question: What about the Activity (HEK-293T) of the same molecule?
Answer: Its Activity is “inactive”.

Question: And the Activity (MCF7)?
Answer: Its Activity is “inactive”.

Question: And the inhibition (Saccharomyces cerevisiae)?
Answer: Its inhibition is 91%.

Question: What about the Activity (A549) of the same molecule?
Answer: Its Activity is “inactive”.

Question: What about the pIC50 [2] of the same molecule?
Answer: The pIC50 was 4.39.

Question: And the Activity (HeLa)?
Answer: Its Activity is “inactive”.

Question: And the Activity (HepG2)?
Answer: The Activity was “inactive”.

Question: What does the source list for `COc1cc(O)c2c(=O)oc(C[C@@H](Cl)CO)cc2c1O`?
Answer: Activity (HEK-293T): inactive; Activity (MCF7): inactive; inhibition (Saccharomyces cerevisiae): 66%; Activity (A549): inactive; pIC50 [2]: 3.96; Activity (HeLa): inactive; inhibition [1]: inactive; Activity (HepG2): inactive

Question: With `COc1cc(O)c2c(=O)oc(C[C@@H](Cl)CO)cc2c1` as the molecule, how does the Activity (HEK-293T) read?
Answer: The Activity was “inactive”.

Question: And the Activity (MCF7)?
Answer: The Activity was “inactive”.

Question: What about the inhibition (Saccharomyces cerevisiae) of the same molecule?
Answer: Its inhibition is 58%.

Question: And the Activity (A549)?
Answer: Its Activity is “inactive”.

Question: What about the pIC50 [2] of the same molecule?
Answer: Its pIC50 is 3.80.

Question: What about the Activity (HeLa) of the same molecule?
Answer: Its Activity is “inactive”.

Question: What about the inhibition [1] of the same molecule?
Answer: Its inhibition is “inactive”.

Question: And the Activity (HepG2)?
Answer: The Activity was “inactive”.

Question: With `COC(=O)[C@@H]1[C@H](C(=O)OC)[C@H](c2cc3cc(OC)cc(O)c3c(=O)o2)[C@@H]1c1cc2cc(OC)cc(O)c2c(=O)o1` as the molecule, how does the Activity (HEK-293T) read?
Answer: The Activity was “inactive”.

Question: And the Activity (MCF7)?
Answer: The Activity was “inactive”.

Question: What about the inhibition (Saccharomyces cerevisiae) of the same molecule?
Answer: Its inhibition is 23%.

Question: And the Activity (A549)?
Answer: Its Activity is “inactive”.

Question: What about the Activity (HeLa) of the same molecule?
Answer: The Activity was “inactive”.

Question: And the inhibition [1]?
Answer: Its inhibition is “inactive”.

Question: And the Activity (HepG2)?
Answer: The Activity was “inactive”.

Question: For `COC(=O)[C@@H]1[C@H](C(=O)OC)[C@@H](c2cc3cc(OC)cc(O)c3c(=O)o2)[C@H]1c1cc2cc(OC)cc(O)c2c(=O)o1`, which Activity (HEK-293T) is on record?
Answer: Its Activity is “inactive”.

Question: And the Activity (MCF7)?
Answer: Its Activity is “inactive”.

Question: What about the inhibition (Saccharomyces cerevisiae) of the same molecule?
Answer: The inhibition was 18%.

Question: And the Activity (A549)?
Answer: Its Activity is “inactive”.

Question: What about the Activity (HeLa) of the same molecule?
Answer: Its Activity is “inactive”.

Question: And the inhibition [1]?
Answer: The inhibition was “inactive”.

Question: And the Activity (HepG2)?
Answer: The Activity was “inactive”.

Question: Which results are given for `COc1cc(O)c2c(=O)oc(C[C@@H](O)CCl)cc2c1`?
Answer: Activity (HEK-293T): inactive; Activity (MCF7): inactive; inhibition (Saccharomyces cerevisiae): 41%; Activity (A549): inactive; Activity (HeLa): inactive; inhibition [1]: inactive; Activity (HepG2): inactive

Question: With `COc1cc(O)c2c(=O)oc(C[C@@H](O)CC(C)=O)cc2c1` as the molecule, how does the Activity (HEK-293T) read?
Answer: The Activity was “inactive”.

Question: And the Activity (MCF7)?
Answer: Its Activity is “inactive”.

Question: What about the inhibition (Saccharomyces cerevisiae) of the same molecule?
Answer: The inhibition was 38%.

Question: What about the Activity (A549) of the same molecule?
Answer: The Activity was “inactive”.

Question: And the Activity (HeLa)?
Answer: The Activity was “inactive”.

Question: And the inhibition [1]?
Answer: Its inhibition is “inactive”.

Question: And the Activity (HepG2)?
Answer: Its Activity is “inactive”.

Question: Which results are given for `COc1cc(O)c2c(=O)oc(C[C@@H](O)CO)cc2c1O`?
Answer: Activity (HEK-293T): inactive; Activity (MCF7): inactive; inhibition (Saccharomyces cerevisiae): 83%; Activity (A549): inactive; pIC50 [2]: 4.11; Activity (HeLa): inactive; inhibition [1]: inactive; Activity (HepG2): inactive

Question: With `COc1cc(O)c2c(=O)oc(C[C@@H](O)C(Cl)Cl)cc2c1` as the molecule, how does the Activity (HEK-293T) read?
Answer: The Activity was “inactive”.

Question: What about the Activity (MCF7) of the same molecule?
Answer: The Activity was “inactive”.

Question: What about the inhibition (Saccharomyces cerevisiae) of the same molecule?
Answer: Its inhibition is 69%.

Question: And the Activity (A549)?
Answer: Its Activity is “inactive”.

Question: And the pIC50 [2]?
Answer: Its pIC50 is 3.99.

Question: What about the Activity (HeLa) of the same molecule?
Answer: The Activity was “inactive”.

Question: What about the inhibition [1] of the same molecule?
Answer: The inhibition was “inactive”.

Question: What about the Activity (HepG2) of the same molecule?
Answer: The Activity was “inactive”.

Question: For `COc1cc(O)c2c(=O)oc(C[C@H](C)O)cc2c1`, which Activity (HEK-293T) is on record?
Answer: The Activity was “inactive”.

Question: And the Activity (MCF7)?
Answer: Its Activity is “inactive”.

Question: What about the inhibition (Saccharomyces cerevisiae) of the same molecule?
Answer: The inhibition was 33%.

Question: What about the Activity (A549) of the same molecule?
Answer: The Activity was “inactive”.

Question: What about the Activity (HeLa) of the same molecule?
Answer: The Activity was “inactive”.

Question: What about the inhibition [1] of the same molecule?
Answer: The inhibition was “inactive”.

Question: And the Activity (HepG2)?
Answer: The Activity was “inactive”.

Question: With `CC1(C)CC[C@]2(C(=O)O)CC[C@]3(C)C(=CC[C@@H]4[C@@]5(C)CC[C@H](O)C(C)(C)[C@@H]5CC[C@]43C)[C@@H]2C1` [OLEANOLIC_ACID] as the molecule, how does the pIC50 [3] read?
Answer: The pIC50 was 4.66.

Question: For `C[C@H]1O[C@H](O[C@H]2[C@H](O)[C@@H](O)[C@@H](O[C@H]3[C@H](O)[C@@H](O)C(O)O[C@@H]3CO)O[C@@H]2CO)[C@H](O)[C@@H](O)[C@@H]1N[C@H]1C=C(CO)[C@@H](O)[C@H](O)[C@H]1O` (stereo partly specified) [ACARBOSE], which inhibition (Saccharomyces cerevisiae) is on record?
Answer: The inhibition was 19%.

Question: What about the pIC50 [2] of the same molecule?
Answer: Its pIC50 is 3.32.
